# Columns and labels:
# α1β3δ receptors = α1β3δ receptors (Rattus norvegicus, UniProt P62813+P63079); assay: Two electrode voltage clamp in Xenopus oocytes, modulation of GABA current; assay type: cell-based; details: for stimulation of GABA EC3: 10 μM concentration
# Summary of the method: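 α1β3δ receptors from rat cRNAs injected at 3:1:5 into Xenopus oocytes, expressed ≥24 h. Two-electrode clamp at −60 mV, room temperature. GABA concentration–response curves (including 1 μM and 1 mM GABA) recorded with and without 10 μM test compound, currents normalised to maximum evoked current. Hill fits. Curves with and without modulator compared by paired Student's t test, P<0.05, n = 4.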
# αβδ receptors = assay: Two electrode voltage clamp, DS2 test for incorporation of the delta subunit; assay type: cell-based, rat; details: 10 μM DS2 (experiments not shown)
# Summary of the method: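 Expression of δ checked in every oocyte injected with α, β and δ cRNAs: GABA-induced current tested with addition of 10 μM DS2, under two-electrode voltage clamp at −60 mV, room temperature, in Xenopus Ringer.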
# α1β3γ2 receptors [1] = target: T1, α1β3γ2 receptors (Rattus norvegicus, UniProt P62813+P63079); assay: Two electrode voltage clamp in Xenopus oocytes, modulation of GABA EC3 current; assay type: cell-based; details: GABA alone
# α1β3 receptors [2] = target: T2, α1β3 receptors (Rattus norvegicus, UniProt P62813+P63079); assay: Two electrode voltage clamp in Xenopus oocytes, modulation of GABA EC3 current; assay type: cell-based
# Summary of the method: (§1)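 Rat α and β3 cRNAs (capped, polyadenylated) injected at 1:1 into Xenopus oocytes, 2.5–4 ng per oocyte, at least 24 h at 18 °C, then defolliculated. Two-electrode voltage clamp at −60 mV, room temperature, in Xenopus Ringer (pH 7.4). GABA titrated to 3–7 % of each oocyte's maximum (EC3). Test compound (0.1 % DMSO final) pre-applied 30 s, then co-applied with GABA until peak. Washout up to 15 min between applications. Responses are % of the GABA control. Mean ± SEM from ≥3 oocytes, ≥2 batches.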
# α1β2δ receptors = α1β2δ receptors (Rattus norvegicus, UniProt P62813+P63138); assay: Two electrode voltage clamp in Xenopus oocytes, modulation of GABA EC3 current; assay type: cell-based
# Summary of the method: (§2)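 Oocytes injected with rat α, β and δ cRNAs (3:1:5, 2.5–4 ng total) and held ≥24 h at 18 °C before collagenase defolliculation. Voltage clamped at −60 mV, room temperature, perfused 6 ml/min with Ringer (pH 7.4). GABA EC3 (3–7 % of individual maximum) co-applied with test compound after 30 s pre-application, 0.1 % DMSO final. Concentration–response fit with Hill equation, bottom fixed at 100 %. Mean ± SEM, ≥3 oocytes, ≥2 batches.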
# [3] = target: benzodiazepine binding site of α1β3γ2 receptors; details: read-out: IC50 of [3H]Ro15-1788 binding; cited from earlier work
# α1S204Cβ3Q64C receptors = α1S204Cβ3Q64C receptors (Rattus norvegicus, UniProt P62813+P63079, Q89C/S231C); assay: Two electrode voltage clamp, steric hindrance; assay type: cell-based
# Summary of the method: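 Oocytes expressing rat α1S204C with β3Q64C (1:1 cRNA) were defolliculated, then immersed 3 min in freshly made 2 mM MTSEA-biotin in Ringer containing GABA EC3, washed 5 min and recorded the same day. Two-electrode clamp at −60 mV with GABA EC3 plus test compound, compared with untreated oocytes. Mean ± SEM, n = 3–4.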
# α1β3 receptors [4] = target: T2, α1β3 receptors; details: 10 μM concentration; cited from earlier work
# α2β3 receptors = α2β3 receptors (Rattus norvegicus, UniProt P23576+P63079); assay: Two electrode voltage clamp in Xenopus oocytes, modulation of GABA EC3 current; assay type: cell-based; details: 10 μM concentration
# Summary of the method: as §1
# α5β3 receptors = α5β3 receptors (Rattus norvegicus, UniProt P19969+P63079); assay: as above; assay type: cell-based; details: 10 μM
# Summary of the method: as §1
# α6β3γ2 receptors [5] = target: T3, α6β3γ2 receptors (Rattus norvegicus, UniProt P30191+P63079); assay: Two electrode voltage clamp in Xenopus oocytes, modulation of GABA EC3 current; assay type: cell-based; details: 10 μM concentration
# Summary of the method: (§3)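 Rat αxβ3γ2 cRNAs injected into Xenopus oocytes at a 1:1:5 ratio, 2.5–4 ng total, incubated at least 36 h at 18 °C before defolliculation. Two-electrode clamp at −60 mV, room temperature, Ringer pH 7.4. GABA at EC3 (3–7 % of the cell's maximum current). Test compound (0.1 % DMSO) pre-applied 30 s, then co-applied with GABA to peak. Effects are % of GABA EC3 current. Mean ± SEM, ≥3 oocytes from ≥2 batches.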
# α4β3δ receptors = α4β3δ receptors (Rattus norvegicus, UniProt P28471+P63079); assay: Two electrode voltage clamp in Xenopus oocytes, modulation of GABA EC3 current; assay type: cell-based
# Summary of the method: as §2
# α4β3γ2 receptors [6] = target: T4, α4β3γ2 receptors (Rattus norvegicus, UniProt P28471+P63079); assay: Two electrode voltage clamp in Xenopus oocytes, modulation of GABA EC3 current; assay type: cell-based; details: 10 μM concentration
# Summary of the method: as §3
# α1β1δ receptors = α1β1δ receptors (Rattus norvegicus, UniProt P15431+P62813); assay: Two electrode voltage clamp in Xenopus oocytes, modulation of GABA EC3 current; assay type: cell-based
# Summary of the method: as §2
# α1β3Q64Cδ receptors = α1β3Q64Cδ receptors (Rattus norvegicus, UniProt P62813+P63079, Q89C); assay: Two electrode voltage clamp, steric hindrance; assay type: cell-based; details: 10 μM
# Summary of the method: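 α1, β3Q64C and δ cRNAs injected at 3:1:5. Defolliculated oocytes were exposed 3 min to freshly prepared 2 mM MTSEA-biotin in Ringer with GABA EC3, rinsed 5 min and used the same day. Untreated oocytes served as comparison. GABA EC3 response to 10 μM test compound measured by two-electrode clamp at −60 mV. Treated and untreated groups compared by unpaired Student's t test, P<0.05.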
# α6β3δ receptors = α6β3δ receptors (Rattus norvegicus, UniProt P30191+P63079); assay: Two electrode voltage clamp in Xenopus oocytes, modulation of GABA EC3 current; assay type: cell-based; details: 10 μM concentration
# Summary of the method: as §2
# α3β3 receptors = α3β3 receptors (Rattus norvegicus, UniProt P20236+P63079); assay: Two electrode voltage clamp in Xenopus oocytes, modulation of GABA EC3 current; assay type: cell-based; details: 10 μM concentration
# Summary of the method: as §1
# α1S204Cβ3δ receptors [7] = assay: Two electrode voltage clamp, steric hindrance; assay type: cell-based, rat; details: 10 μM, MTSEA-biotin treated
# α1S204Cβ3δ receptors [8] = target: α1S204Cβ3δ receptors (Rattus norvegicus, UniProt P62813+P63079, S231C); assay: Two electrode voltage clamp, steric hindrance; assay type: cell-based; details: 10 μM, without MTSEA-biotin
# α1β3γ2 receptors [9] = target: T1, α1β3γ2 receptors; details: 10 μM concentration; cited from earlier work
# α6β3γ2 receptors [10] = target: T3, α6β3γ2 receptors; details: 10 μM concentration; cited from earlier work
# α4β3γ2 receptors [11] = target: T4, α4β3γ2 receptors; details: cited from earlier work
# [12] = α1β3δ receptors, LAU 157 up to 30 μM (experiments not shown)
# Sequence of α1β2δ receptors (P62813 28-455): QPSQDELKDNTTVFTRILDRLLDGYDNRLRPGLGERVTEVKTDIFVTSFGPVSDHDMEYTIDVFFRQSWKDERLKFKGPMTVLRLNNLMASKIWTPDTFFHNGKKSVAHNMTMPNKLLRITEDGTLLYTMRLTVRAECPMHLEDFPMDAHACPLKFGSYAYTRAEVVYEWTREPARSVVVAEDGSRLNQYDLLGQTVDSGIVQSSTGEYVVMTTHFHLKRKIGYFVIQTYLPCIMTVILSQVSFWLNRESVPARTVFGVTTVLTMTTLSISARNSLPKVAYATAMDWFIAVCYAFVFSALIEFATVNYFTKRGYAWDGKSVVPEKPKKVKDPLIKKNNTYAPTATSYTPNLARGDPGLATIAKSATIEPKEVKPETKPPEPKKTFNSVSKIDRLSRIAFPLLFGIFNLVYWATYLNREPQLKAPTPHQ
# Sequence of α1β2δ receptors (P63138 25-474 limits assumed): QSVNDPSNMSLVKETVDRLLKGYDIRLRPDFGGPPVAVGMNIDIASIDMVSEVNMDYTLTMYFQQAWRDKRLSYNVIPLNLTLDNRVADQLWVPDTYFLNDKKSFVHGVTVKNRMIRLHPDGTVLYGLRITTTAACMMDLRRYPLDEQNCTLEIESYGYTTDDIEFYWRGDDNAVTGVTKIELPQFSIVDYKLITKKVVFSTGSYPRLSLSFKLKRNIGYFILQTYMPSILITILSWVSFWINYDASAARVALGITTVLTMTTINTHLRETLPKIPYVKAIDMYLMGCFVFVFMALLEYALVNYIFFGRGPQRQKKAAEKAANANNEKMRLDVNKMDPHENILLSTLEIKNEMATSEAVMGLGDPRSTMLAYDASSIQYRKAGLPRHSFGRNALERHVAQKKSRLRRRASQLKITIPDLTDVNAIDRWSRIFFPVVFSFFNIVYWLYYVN
# Sequence of α1β2δ receptors (P18506 17-449 partner limits assumed): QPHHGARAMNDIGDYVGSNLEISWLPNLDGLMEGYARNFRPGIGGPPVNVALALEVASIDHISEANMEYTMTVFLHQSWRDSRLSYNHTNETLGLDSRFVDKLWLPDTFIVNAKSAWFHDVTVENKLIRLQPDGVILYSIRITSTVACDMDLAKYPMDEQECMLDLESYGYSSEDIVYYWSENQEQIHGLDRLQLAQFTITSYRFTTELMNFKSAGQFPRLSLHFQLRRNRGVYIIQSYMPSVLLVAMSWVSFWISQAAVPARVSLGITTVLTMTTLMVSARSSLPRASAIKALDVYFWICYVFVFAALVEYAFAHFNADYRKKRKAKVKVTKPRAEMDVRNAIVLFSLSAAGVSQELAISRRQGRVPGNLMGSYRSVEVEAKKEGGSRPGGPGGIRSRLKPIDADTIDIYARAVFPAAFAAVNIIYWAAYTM
# Sequence of α1β3δ receptors (P62813 28-455): as the sequence (P62813 28-455) above
# Sequence of α1β3δ receptors (P63079 26-473): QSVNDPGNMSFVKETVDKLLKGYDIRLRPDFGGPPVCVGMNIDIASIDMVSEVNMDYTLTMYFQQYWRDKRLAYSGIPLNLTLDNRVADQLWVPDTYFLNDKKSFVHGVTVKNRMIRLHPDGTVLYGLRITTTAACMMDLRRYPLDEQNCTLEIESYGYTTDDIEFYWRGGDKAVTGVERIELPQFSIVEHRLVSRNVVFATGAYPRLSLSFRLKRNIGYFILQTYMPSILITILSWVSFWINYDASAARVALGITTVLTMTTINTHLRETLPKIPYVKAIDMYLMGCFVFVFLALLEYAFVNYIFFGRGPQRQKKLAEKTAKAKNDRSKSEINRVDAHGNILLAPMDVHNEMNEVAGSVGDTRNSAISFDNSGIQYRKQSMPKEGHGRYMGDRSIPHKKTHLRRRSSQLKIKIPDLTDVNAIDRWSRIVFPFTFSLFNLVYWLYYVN
# Sequence of α1β3δ receptors (P18506 17-449 partner limits assumed): as the sequence (P18506 17-449 partner limits assumed) above
# T2 sequence (P62813 28-455): as the sequence (P62813 28-455) above
# T2 sequence (P63079 26-473): as the sequence (P63079 26-473) above
# Sequence of α1S204Cβ3Q64C receptors (P62813 28-455 S231C): as the sequence (P62813 28-455) above, with S204C counted along it
# Sequence of α1S204Cβ3Q64C receptors (P63079 26-473 Q89C): as the sequence (P63079 26-473) above, with Q64C counted along it
compound,measurement,setting,value
"O=C(Nc1c(-c2cccs2)nc2ccccn12)c1ccc(Cl)cc1 [DS2, 4-Chloro-N-[2-(2-thienyl)imidazo[1,-2-a]pyridin-3-yl]benzamide, reference compound]",stimulation to % of GABA EC3,"α1β3δ receptors; α1β3δ receptors, 1 μM DS2 (experiments not shown)",400 % of GABA EC3
same,enhancement of GABA-induced currents,αβδ receptors,dramatically enhanced
"NCCCC(=O)O [GABA, gamma-aminobutyric acid, reference compound]",maximal GABA-induced effect (current),"α1β3δ receptors; α1β3δ receptors, GABA alone",about 1 μA
same,GABA-induced current (maximal),α1β3γ2 receptors [1],16 μA
same,GABA-induced current (maximal),α1β3 receptors [2]; GABA alone,8 μA
"O=c1c2c[nH]c3ccc(Cl)cc3c-2nn1-c1ccc([N+](=O)[O-])cc1 [LAU 157, 8-chloro-2-(4-nitrophenyl)-2H-pyrazolo[4,3-c]quinolin-3(5H)-one]",modulation of GABA EC3,α1β3δ receptors; α1β3δ receptors,did not significantly modulate
same,inhibition of the effects of 1 μM DS2,α1β3δ receptors; [12],did not inhibit
same,inhibition of the effects of 3 μM tracazolate,α1β3δ receptors; [12],did not inhibit
same,inhibition of the effect of 1 μM LAU 177,"α1β3δ receptors; α1β3δ receptors, increasing concentrations of LAU 157",complete inhibition
same,modulation of GABA EC3,α1β2δ receptors; α1β2δ receptors,did not significantly modulate
same,inhibition of the effect of 1 μM LAU 177,"α1β2δ receptors; α1β2δ receptors, increasing concentrations of LAU 157",complete inhibition
same,modulation of GABA EC3,α1β3 receptors [2],did not significantly modulate
same,inhibition of the effect of 1 μM LAU 177,α1β3 receptors [2]; increasing concentrations of LAU 157,complete inhibition
"COc1ccc2[nH]cc3c(=O)n(-c4ccc(C#N)cc4)nc-3c2c1 [LAU 177, 4-(8-methoxy-3-oxo-3,5-dihydro-2H-pyrazolo[4,3-c]quinolin-2-yl)benzonitrile]",EC50,α1β3δ receptors,1 µM
same,enhancement of the conductance induced by maximal GABA concentrations,"α1β3δ receptors; α1β3δ receptors, 10 μM LAU 177",about 12 times
same,change of GABA EC50 by the modulator,"α1β3δ receptors; α1β3δ receptors, 10 μM LAU 177, paired Student's t test p>0.05",no significant change
same,stimulation of GABA EC3,α1β3δ receptors; α1β3δ receptors,3285 ± 257%
same,GABA-induced current in the presence of LAU 177,"α1β3δ receptors; α1β3δ receptors, 1 mM GABA, 10 μM LAU 177",13 μA
same,IC50,[3],0.00075 ± 0.00081 µM
same,EC50,α1β2δ receptors,> 10.7 µM
same,stimulation of GABA EC3,"α1β2δ receptors; α1β2δ receptors, 10 μM concentration",2843 ± 396%
same,current enhancement in the presence of MTSEA-biotin,α1S204Cβ3Q64C receptors; MTSEA-biotin treated,drastically reduced
same,enhancement of GABA-induced currents compared with α1β3 receptors,α1S204Cβ3Q64C receptors; without MTSEA-biotin,to a similar extent with a comparable potency
same,stimulation to % of GABA EC3,α1β3 receptors [4],1063 ± 128 % of GABA EC3
same,stimulation of GABA EC3,α2β3 receptors,981 ± 20 % of GABA EC3
same,enhancement of the GABA-induced current,α5β3 receptors,about 528 ± 103 % GABA
same,stimulation of GABA EC3,α6β3γ2 receptors [5],1622 ± 87%
same,stimulation of GABA EC3,"α4β3δ receptors; α4β3δ receptors (printed δ4β3δ), 10 μM concentration",1365 ± 117%
same,stimulation of GABA EC3,α4β3γ2 receptors [6],981 ± 52%
same,"efficacy compared to α1β2,3δ receptors",α1β1δ receptors,drastically reduced
same,"enhancement of GABA-induced currents, up to % of GABA EC3","α1β3 receptors [2]; concentration dependent, maximum",1152 ± 145 % of GABA EC3
same,stimulation of GABA EC3 after incubation with MTSEA biotin,α1β3Q64Cδ receptors; MTSEA-biotin treated,1754 ± 568%
same,stimulation of GABA EC3,α1β3Q64Cδ receptors; without MTSEA-biotin,6941 ± 1268%
same,stimulation of GABA EC3,α6β3δ receptors,1639 ± 244%
same,stimulation of GABA EC3,α3β3 receptors,913 ± 178 % of GABA EC3
same,stimulation of GABA EC3 after incubation with MTSEA biotin,α1S204Cβ3δ receptors [7],1884 ± 311%
same,stimulation of GABA EC3,α1S204Cβ3δ receptors [8],5278 ± 1008%
"COc1ccc(-n2nc3c4cc(Cl)ccc4[nH]cc-3c2=O)cc1 [PZ-II-028, 8-chloro-2-(4-methoxyphenyl)-2H-pyrazolo[4,3-c]quinolin-3(5H)-one, reference compound]",stimulation of GABA EC3,α1β3δ receptors; α1β3δ receptors,1186 ± 89%
same,stimulation of GABA-induced currents,α1β3γ2 receptors [9],939 ± 64
same,stimulation of GABA-induced current,α6β3γ2 receptors [10],1871 ± 28%
same,modulation of GABA-induced currents,α4β3γ2 receptors [11],226 ± 14%
same,modulation of GABA-induced currents,"α4β3δ receptors; α4β3δ receptors, concentration not given",425 ± 26%
same,stimulation of GABA EC3,α6β3δ receptors,1152 ± 106%
"CCCCNc1c(C(=O)OCC)c(C)nc2c1cnn2CC [tracazolate, 4-(butylamino)-1-ethyl-6-methyl-1H-pyrazolo[3,4-b]pyridine-5-carboxylate, reference compound]",stimulation to % of GABA EC3,"α1β3δ receptors; α1β3δ receptors, 3 μM tracazolate (experiments not shown)",900 % of GABA EC3

# — PMC3921099 (Neurochemical research, 2013)
